In ChEMBL document CHEMBL1671644, “Inhibition of human immunodeficiency virus type 1 infection by the candidate microbicide dapivirine, a nonnucleoside reverse transcriptase inhibitor” (Antimicrob Agents Chemother, 2009):

Experiments:
[1] = Toxicity against human cervical tissue explants after 2 hrs by MTT assay
Outline: (§1)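 Ectocervical tissue explants, uninfected, exposed to drug for 2 or 24 h at 37°C. Viability by MTT dye reduction per milligram tissue, read right after exposure or after overnight culture following the 2-h exposure, as percent of unexposed controls. Four donors, each condition in triplicate; CC50 by nonlinear regression.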

[2] = Toxicity against human cervical tissue explants after 24 hrs by MTT assay; outline: as §1
[3] = test system: Human immunodeficiency virus 1; experiment: Antiviral activity against HIV-1 SM026 harboring NNTRI 103N and 181C mutant infected in human MT4 cells assessed as inhibition of viral replication relative to HIV-1 3B; type: functional
Outline: (§2)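 MT-4 cells (3 x 10^4/well) infected with site-directed mutants or recombinant clinical isolates (200 TCID50/well) with drug, cultured 3 to 5 days. Viability read by MTT colorimetric antivirogram assay. IC50 by nonlinear regression; fold change = IC50 for the test isolate / IC50 for wild-type HIV-1 IIIB tested in parallel (mean or median).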

[4] = test system: Human immunodeficiency virus 1; experiment: Antiviral activity against HIV-1 subtype CRF02_AG V022826 infected in human MT4 cells assessed as inhibition of viral replication relative to HIV-1 3B; type: functional; outline: as §2
[5] = test system: Human immunodeficiency virus 1; experiment: Antiviral activity against HIV-1 subtype CRF01_AE V029525 infected in human MT4 cells assessed as inhibition of viral replication relative to HIV-1 3B; type: functional
Outline: (§3)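 Recombinant clinical HIV-1 isolates (200 TCID50/well) were tested in MT-4 cells (3 x 10^4/well) over 3–5 days, with an MTT viability read-out. IC50 was fitted by nonlinear regression. Fold change is the isolate IC50 divided by the HIV-1IIIB IC50, tested in parallel.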

[6] = test system: Human immunodeficiency virus 1; experiment: Antiviral activity against HIV-1 subtype B V022814 infected in human MT4 cells assessed as inhibition of viral replication relative to HIV-1 3B; type: functional; outline: as §2
[7] = test system: Human immunodeficiency virus 1; experiment: Antiviral activity against HIV-1 subtype D V022819 infected in human MT4 cells assessed as inhibition of viral replication relative to HIV-1 3B; type: functional; outline: as §2
[8] = test system: Human immunodeficiency virus 1; experiment: Antiviral activity against HIV-1 SM058 harboring NNTRI 227L and 106A mutant infected in human MT4 cells assessed as inhibition of viral replication relative to HIV-1 3B; type: functional; outline: as §2
[9] = test system: Human immunodeficiency virus 1; experiment: Antiviral activity against HIV-1 SM034 harboring NNTRI 188L mutant infected in human MT4 cells assessed as inhibition of viral replication relative to HIV-1 3B; type: functional; outline: as §2
[10] = test system: Human immunodeficiency virus 1; experiment: Antiviral activity against HIV-1 subtype C V022829 infected in human MT4 cells assessed as inhibition of viral replication relative to HIV-1 3B; type: functional; outline: as §2
[11] = test system: Human immunodeficiency virus 1; experiment: Antiviral activity against HIV-1 subtype CRF05_DF V022833 harboring NNRTI V179I mutant infected in human MT4 cells assessed as inhibition of viral replication relative to HIV-1 3B; type: functional; outline: as §2
[12] = test system: Human immunodeficiency virus 1; experiment: Antiviral activity against HIV-1 subtype H V022827 harboring NNRTI V179I mutant infected in human MT4 cells assessed as inhibition of viral replication relative to HIV-1 3B; type: functional; outline: as §2
[13] = test system: Human immunodeficiency virus 1; experiment: Antiviral activity against HIV-1 subtype CRF02_AG V022830 infected in human MT4 cells assessed as inhibition of viral replication relative to HIV-1 3B; type: functional; outline: as §2
[14] = test system: Human immunodeficiency virus 1; experiment: Antiviral activity against HIV-1 subtype D V022832 infected in human MT4 cells assessed as inhibition of viral replication relative to HIV-1 3B; type: functional; outline: as §2
[15] = test system: Human immunodeficiency virus 1; experiment: Antiviral activity against HIV-1 subtype C V022816 infected in human MT4 cells assessed as inhibition of viral replication relative to HIV-1 3B; type: functional; outline: as §3
[16] = test system: Human immunodeficiency virus 1; experiment: Antiviral activity against HIV-1 subtype CRF01_AE V022820 infected in human MT4 cells assessed as inhibition of viral replication relative to HIV-1 3B; type: functional; outline: as §2
[17] = test system: Human immunodeficiency virus 1; experiment: Antiviral activity against HIV-1 SM012 harboring NNTRI 108I mutant infected in human MT4 cells assessed as inhibition of viral replication relative to HIV-1 3B; type: functional; outline: as §2
[18] = test system: Human immunodeficiency virus 1; experiment: Antiviral activity against HIV-1 subtype CRF01_AE V022822 infected in human MT4 cells assessed as inhibition of viral replication relative to HIV-1 3B; type: functional; outline: as §2
[19] = test system: Human immunodeficiency virus 1; experiment: Antiviral activity against HIV-1 subtype CRF02_AG V022825 infected in human MT4 cells assessed as inhibition of viral replication relative to HIV-1 3B; type: functional; outline: as §2
[20] = test system: Human immunodeficiency virus 1; experiment: Antiviral activity against HIV-1 subtype B V022813 infected in human MT4 cells assessed as inhibition of viral replication relative to HIV-1 3B; type: functional; outline: as §2
[21] = test system: Human immunodeficiency virus 1; experiment: Antiviral activity against HIV-1 SM052 harboring NNTRI 101E and 103N mutant infected in human MT4 cells assessed as inhibition of viral replication relative to HIV-1 3B; type: functional; outline: as §2
[22] = test system: Human immunodeficiency virus 1; experiment: Antiviral activity against HIV-1 subtype B V022815 infected in human MT4 cells assessed as inhibition of viral replication relative to HIV-1 3B; type: functional; outline: as §3
[23] = test system: Human immunodeficiency virus 1; experiment: Antiviral activity against HIV-1 subtype B V022809 infected in human MT4 cells assessed as inhibition of viral replication relative to HIV-1 3B; type: functional; outline: as §2
[24] = test system: Human immunodeficiency virus 1; experiment: Antiviral activity against HIV-1 SM030 harboring NNTRI 100I mutant infected in human MT4 cells assessed as inhibition of viral replication relative to HIV-1 3B; type: functional; outline: as §2
[25] = test system: Human immunodeficiency virus 1; experiment: Antiviral activity against HIV-1 subtype O V029524 harboring NNRTI A98G, V179E and Y181C mutant infected in human MT4 cells assessed as inhibition of viral replication relative to HIV-1 3B; type: functional; outline: as §2
[26] = test system: Human immunodeficiency virus 1; experiment: Antiviral activity against HIV-1 SM051 harboring NNTRI 100I and 103N mutant infected in human MT4 cells assessed as inhibition of viral replication relative to HIV-1 3B; type: functional; outline: as §2
[27] = test system: Human immunodeficiency virus 1; experiment: Antiviral activity against HIV-1 subtype CRF05_DF V022823 infected in human MT4 cells assessed as inhibition of viral replication relative to HIV-1 3B; type: functional; outline: as §2
[28] = test system: Human immunodeficiency virus 1; experiment: Antiviral activity against HIV-1 subtype B V022811 infected in human MT4 cells assessed as inhibition of viral replication relative to HIV-1 3B; type: functional; outline: as §3
[29] = test system: Human immunodeficiency virus 1; experiment: Antiviral activity against HIV-1 SM002 harboring NNTRI 181C mutant infected in human MT4 cells assessed as inhibition of viral replication relative to HIV-1 3B; type: functional; outline: as §2
[30] = test system: Human immunodeficiency virus 1; experiment: Antiviral activity against HIV-1 subtype B V022812 harboring NNRTI V179I mutant infected in human MT4 cells assessed as inhibition of viral replication relative to HIV-1 3B; type: functional; outline: as §2
[31] = test system: Human immunodeficiency virus 1; experiment: Antiviral activity against HIV-1 subtype D V022818 infected in human MT4 cells assessed as inhibition of viral replication relative to HIV-1 3B; type: functional; outline: as §2
[32] = test system: Human immunodeficiency virus 1; experiment: Antiviral activity against HIV-1 subtype H V022828 harboring NNRTI K101Q and V179I mutant infected in human MT4 cells assessed as inhibition of viral replication relative to HIV-1 3B; type: functional; outline: as §2
[33] = test system: Human immunodeficiency virus 1; experiment: Antiviral activity against HIV-1 SM007 harboring NNTRI 103N mutant infected in human MT4 cells assessed as inhibition of viral replication relative to HIV-1 3B; type: functional; outline: as §2
[34] = test system: Human immunodeficiency virus 1; experiment: Antiviral activity against HIV-1 SM024 harboring NNTRI 190A mutant infected in human MT4 cells assessed as inhibition of viral replication relative to HIV-1 3B; type: functional; outline: as §2
[35] = test system: Human immunodeficiency virus 1; experiment: Antiviral activity against HIV-1 subtype C V022831 infected in human MT4 cells assessed as inhibition of viral replication relative to HIV-1 3B; type: functional; outline: as §2
[36] = test system: Human immunodeficiency virus 1; experiment: Antiviral activity against HIV-1 subtype CRF01_AE V022821 infected in human MT4 cells assessed as inhibition of viral replication relative to HIV-1 3B; type: functional; outline: as §3
[37] = test system: Human immunodeficiency virus 1; experiment: Antiviral activity against HIV-1 subtype CRF02_AG V022808 infected in human MT4 cells assessed as inhibition of viral replication relative to HIV-1 3B; type: functional; outline: as §2
[38] = test system: Human immunodeficiency virus 1; experiment: Antiviral activity against HIV-1 subtype CRF05_DF V022824 harboring NNRTI V106I mutant infected in human MT4 cells assessed as inhibition of viral replication relative to HIV-1 3B; type: functional; outline: as §2
[39] = test system: Human immunodeficiency virus 1; experiment: Antiviral activity against HIV-1 subtype H V029523 harboring NNRTI K101Q and V179I mutant infected in human MT4 cells assessed as inhibition of viral replication relative to HIV-1 3B; type: functional; outline: as §2
[40] = test system: Human immunodeficiency virus 1; experiment: Antiviral activity against HIV-1 subtype F V029522 infected in human MT4 cells assessed as inhibition of viral replication relative to HIV-1 3B; type: functional; outline: as §2
[41] = test system: Human immunodeficiency virus 1; experiment: Antiviral activity against HIV-1 subtype B V022810 harboring NNRTI A98S andK101R mutant infected in human MT4 cells assessed as inhibition of viral replication relative to HIV-1 3B; type: functional; outline: as §2
[42] = test system: Human immunodeficiency virus 1; experiment: Antiviral activity against HIV-1 subtype CRF01_AE V029521 infected in human MT4 cells assessed as inhibition of viral replication relative to HIV-1 3B; type: functional; outline: as §3
[43] = test system: Human immunodeficiency virus 1; experiment: Antiviral activity against HIV-1 subtype B V022807 infected in human MT4 cells assessed as inhibition of viral replication relative to HIV-1 3B; type: functional; outline: as §3

CCCCCCCCCc1ccc(OCCOCCOCCOCCOCCOCCOCCOCCOCCO)cc1 [NONOXYNOL 9]
CC50 [1]: 0.07%
CC50 [2]: 0.003%

Cc1ccnc2c1NC(=O)c1cccnc1N2C1CC1 [NEVIRAPINE]
Ratio IC50 [3]: 222
Ratio IC50 [4]: 0.4
Ratio IC50 [5]: 7
Ratio IC50 [6]: 2.4
Ratio IC50 [7]: 1
Ratio IC50 [8]: 22
Ratio IC50 [9]: 222
Ratio IC50 [10]: 0.6
Ratio IC50 [11]: 1.7
Ratio IC50 [12]: 0.4
Ratio IC50 [13]: 1.3
Ratio IC50 [14]: 0.9
Ratio IC50 [15]: 3.8
Ratio IC50 [16]: 1.3
Ratio IC50 [17]: 1
Ratio IC50 [18]: 0.8
Ratio IC50 [19]: 0.7
Ratio IC50 [20]: 1
Ratio IC50 [21]: 22
Ratio IC50 [22]: 1
Ratio IC50 [23]: 5
Ratio IC50 [24]: 5
Ratio IC50 [25]: 89
Ratio IC50 [26]: 22
Ratio IC50 [27]: 0.9
Ratio IC50 [28]: 3.4
Ratio IC50 [29]: 222
Ratio IC50 [30]: 0.8
Ratio IC50 [31]: 0.5
Ratio IC50 [32]: 1.1
Ratio IC50 [33]: 22
Ratio IC50 [34]: 96
Ratio IC50 [35]: 0.9
Ratio IC50 [36]: 1.2
Ratio IC50 [37]: 0.8
Ratio IC50 [38]: 3.1
Ratio IC50 [39]: 1.4
Ratio IC50 [40]: 2.1
Ratio IC50 [41]: 1.7
Ratio IC50 [42]: 1.4
Ratio IC50 [43]: 3.4

CC(C)Nc1cccnc1N1CCN(C(=O)c2cc3cc(NS(C)(=O)=O)ccc3[nH]2)CC1 [DELAVIRDINE]
Ratio IC50 [3]: 621
Ratio IC50 [4]: 1.3
Ratio IC50 [5]: 20
Ratio IC50 [6]: 1.9
Ratio IC50 [7]: 2.3
Ratio IC50 [8]: 10
Ratio IC50 [9]: 12
Ratio IC50 [10]: 2.7
Ratio IC50 [11]: 0.6
Ratio IC50 [12]: 0.3
Ratio IC50 [13]: 0.9
Ratio IC50 [14]: 1.1
Ratio IC50 [15]: 5.3
Ratio IC50 [17]: 2
Ratio IC50 [18]: 2.7
Ratio IC50 [19]: 1.9
Ratio IC50 [20]: 0.7
Ratio IC50 [21]: 90
Ratio IC50 [22]: 4.9
Ratio IC50 [23]: 2.6
Ratio IC50 [24]: 215
Ratio IC50 [25]: 140
Ratio IC50 [26]: 621
Ratio IC50 [27]: 0.6
Ratio IC50 [28]: 3.7
Ratio IC50 [29]: 83
Ratio IC50 [30]: 6
Ratio IC50 [31]: 0.9
Ratio IC50 [32]: 2
Ratio IC50 [33]: 105
Ratio IC50 [34]: 2
Ratio IC50 [35]: 2.6
Ratio IC50 [36]: 2.3
Ratio IC50 [37]: 0.6
Ratio IC50 [38]: 1.3
Ratio IC50 [39]: 2.6
Ratio IC50 [41]: 2.7
Ratio IC50 [42]: 4.4
Ratio IC50 [43]: 3.6
